Results on one molecule are retold here after PMC6923798 (Bioorganic chemistry, 2018).

In one test the test system is RPMI-8226. In words: NCI in vitro five dose anticancer assay. Type of test: cell-based, human.
A further test concerns SF-539. In words: NCI in vitro five dose anticancer assay. Type of test: cell-based, human.
The next test relates to SNB-75. In words: NCI in vitro five dose anticancer assay. In kind it is cell-based, human.
A further test concerns OVCAR-4. In words: NCI in vitro five dose anticancer assay. Type of test: cell-based, human.
In another test the test system is NCI/ADR-RES. In words: NCI in vitro five dose anticancer assay. In kind it is cell-based, human. To be noted: 48 h.
Another test relates to MDA-MB-468. In words: NCI in vitro five dose anticancer assay. In kind it is cell-based, human.
For the next test, the system named is K-562 cell line. Nature of the test: NCI in vitro one dose anticancer assay. In kind it is cell-based. The following applies: Homo sapiens, K562, 48 h, read-out: % growth inhibition. The procedure, abridged:
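NCI protocol. Test compound added once at 10−5 M to ~60 human tumour lines from nine subpanels. Incubated 48 h at 37 °C, 5% CO2, 95% air, 100% relative humidity. Endpoint by sulforhodamine B protein staining with spectrophotometric absorbance. Growth of treated cells reported as percent of untreated cells.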

The subject of a further test is K-562. Nature of the test: MTT anti-proliferative assay. The following applies: Homo sapiens, K562, 24 h, read-out: IC50 ± SD, K-562. Type of test: cell-based, human. Background: Formazan colour is commonly taken as a measure of viable cells.

For the molecule `COc1ccc(C=CC(=O)c2ccc(NC(=O)CSc3nnc(-c4cc(OC)c(OC)c(OC)c4)o3)cc2)cc1` [Compound 8v, N-(4-(3-(4-Methoxyphenyl)acryloyl)phenyl)-2-((5-(3,4,5-trimethoxy-phenyl)-1,3,4-oxadiazol-2-yl)thio)acetamide], the 50% growth inhibitory concentration (GI50) (in general, the concentration that inhibits growth by half) with RPMI-8226 (Homo sapiens, RPMI-8226, 48 h) is 1730 nM; in the test on SF-539 (Homo sapiens, SF-539, 48 h), 1640 nM; with SNB-75 (Homo sapiens, SNB-75, 48 h), 1470 nM; with OVCAR-4 (Homo sapiens, OVCAR-4, 48 h), 2000 nM; in the test on NCI/ADR-RES (Homo sapiens) it was 2420 nM; in the test with MDA-MB-468 (Homo sapiens, MDA-MB-468, 48 h), 2100 nM. The total growth inhibition concentration (TGI) – broadly, the concentration at which net growth stops – in the test with RPMI-8226 (RPMI-8226, Leukemia, five dose, 48 h, SRB) was found to be 4310 nM; with SF-539 (SF-539, CNS cancer, five dose, 48 h, SRB) it was 3030 nM; in the test with SNB-75 (SNB-75, CNS cancer, five dose, 48 h, SRB), 3150 nM; in the test on OVCAR-4 (OVCAR-4, Ovarian Cancer, five dose, 48 h, SRB) it was 4620 nM; with NCI/ADR-RES (Ovarian Cancer, five dose, SRB), 7030 nM; in the test with MDA-MB-468 (MDA-MB-468, Breast cancer, five dose, 48 h, SRB) it was 5020 nM. For the same molecule, in the test with K-562 cell line, the inhibition (in general, the drop in the measured response relative to a control, in per cent) at 10 µM was in the range of 35.8 to 152%. In addition, in the test with K-562, the IC50 (as a rule, the point on the concentration scale where inhibition reaches its midpoint) turned out to be 1950 ± 180 nM.
